Measured values from BindingDB's records for doi:10.1021/jm00019a014 (University of Ghent, 1995).

Tests used:
[1] = biological target: glyceraldehyde-3-phosphate dehydrogenase (glycosomal GAPDH per title); assay: TInhibition of glyceraldehyde-3-phosphate dehydrogenase in Leishmania mexicana
Procedure, shortened: (§1)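 Enzyme sources: human erythrocyte GAPDH, glycosomal GAPDH from T. brucei, and glycosomal GAPDH from L. mexicana. IC50 is the inhibitor concentration at which 50% of enzyme activity remains. Poorly soluble compounds were not tested above their solubility limit, and the remaining activity at that level was recorded instead.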

[2] = biological target: glycosomal glyceraldehyde-3-phosphate dehydrogenase (GAPDH); assay: Inhibition of glyceraldehyde-3-phosphate dehydrogenase in Trypanosoma brucei; procedure, shortened: as §1

Row | Structure (SMILES) | IC50 [1] [mM] | IC50 [2] [mM]
1 | COc1cccc(C(=O)NC2C(O)C(CO)OC2n2cnc3c(N)nc(C)nc32)c1 (stereo unspecified) [N-[2-(6-Amino-2-methyl-purin-9-yl)-4-hydroxy-5-hydroxymethyl-tetrahydro-furan-3-yl]-3-methoxy-benzamide] | > 10 | > 10
2 | Nc1ncnc2c1ncn2C1OC(CO)C(O)C1NCc1ccccc1 (stereo unspecified) [5-(6-Amino-purin-9-yl)-4-benzylamino-2-hydroxymethyl-tetrahydro-furan-3-ol] | > 10 | > 10
3 | CC(C)COC(=O)NC1C(O)C(CO)OC1n1cnc2c(N)ncnc21 (stereo unspecified) [[2-(6-Amino-purin-9-yl)-4-hydroxy-5-hydroxymethyl-tetrahydro-furan-3-yl]-carbamic acid isobutyl ester] | > 10 | > 10
